APP 5UTR inh = APP translation inhibition; SH-SY5Y APP 5'UTR-luciferase reporter, luminescence; inhibition, % at 2 µM; actives 0.82% (n = 190,000); AID 1285;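 active means inhibition above a set limit, derived from the sample mean plus 3 SD, cut at about 45% in these data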
Ba/F3 V617F tox = reduce viability of Ba/F3 cells dependent on JAK2V617F; actives 1.1% (n = 220,000); inhibition, % at 5.6 µM; Ba/F3 EpoR-JAK2V617F viability, ATP luminescence; AID 1446;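 active means inhibition above the campaign mean plus 3 SD over all tested compounds, cut at about 24% in these data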;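 further: cytokine-independent growth of Ba/F3 cells driven by EpoR plus mutant JAK2; 0% = DMSO-treated cells and 100% = JAK inhibitor I control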
MT stabilizer = stabilizes microtubules in HeLa cells; HeLa tubulin immunostaining HCS, 24 h; share of cells brighter than vehicle mean+2SD; % tubulin-high responders, % at 10 µM; actives 0.83% (n = 200,000); AID 2205;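 active means plate Z-score above 3 for both tubulin-high and condensed-nucleus cell shares, with cell loss under 80%, at 10 µM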;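 further: anti alpha tubulin signal scored within the nucleus-defined area of each cell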
bCat nuc transl = beta-catenin nuclear translocation modulation | HeLa beta-catenin nuclear translocation, immunofluorescence imaging | actives 0.3% (n = 190,000) | nuclear translocation activity, % at 5 µM;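 active means nuclear translocation activity above 50% at 5 µM, with a well cell count of 50 or more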;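 further: per-cell ratio of nuclear to cytoplasmic median beta-catenin stain intensity; plate controls were DMSO negative control for no effect and GSK-3 inhibitor IX positive control for full effect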
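assay system = human HeLa cells, endogenous beta-catenin | times = compound treatment 24 h, 37°C, 5% CO2 | detection = Anti-beta-catenin immunofluorescence on PFA-fixed, Triton-permeabilized cells, DAPI nuclei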
L major viab = Leishmania major promastigote growth inhibition | actives 9% (n = 200,000) | inhibition, % at 10 µM | Leishmania major promastigotes, resazurin fluorescence viability; in the data active means inhibition above about 50%;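 further: promastigotes grown with compound for 44 hours at 28 °C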
BaF3 tox = parental Ba/F3 viability inhibition as JAK2V617F counter-screen. CellTiter-Glo ATP luminescence. inhibition, % at 5.6 µM. actives 1.1% (n = 220,000). AID 1486;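 active means inhibition above a per-campaign cutoff, the mean inhibition of all tested compounds plus 3 SD, cut at about 27% in these data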;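 further: 0% = DMSO wells and 100% = JAK Inhibitor I control wells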
Numbers without * were called inactive. An excerpt weighted towards active compounds, which were near 9.6% of everything screened.

For COc1ccc(Cl)cc1NC(=O)C(C)N1CCN(C/C=C/c2ccccc2)CC1 (centres undefined) the results were APP 5UTR inh 5, Ba/F3 V617F tox -4, MT stabilizer 3, L major viab 62* and BaF3 tox 6.
O=C(CN1CCN(C/C=C/c2ccccc2)CC1)NCc1ccccc1 was read as APP 5UTR inh -11, Ba/F3 V617F tox 0, MT stabilizer 4, bCat nuc transl -3, L major viab 63* and BaF3 tox 4.
Cc1cccc(CC(Cc2nc3ccccc3[nH]2)c2nc3ccccc3[nH]2)c1 (centres undefined) was read as APP 5UTR inh -3, Ba/F3 V617F tox -2, MT stabilizer 2, bCat nuc transl 0, L major viab 93* and BaF3 tox 1.
`NNC(=O)c1ccc(NS(=O)(=O)c2ccc(Br)cc2)cc1` gave Ba/F3 V617F tox 3, bCat nuc transl 0 and BaF3 tox 5.
For COc1ccccc1CC(=O)Nc1ccc2c(c1)C(=O)NC2=O the results were APP 5UTR inh 6, Ba/F3 V617F tox -5, MT stabilizer 3, bCat nuc transl 2, L major viab 100* and BaF3 tox -5.
Screening COc1ccc(CCNc2nc(=S)[nH]c3cc(OC)c(OC)cc23)cc1OC returned APP 5UTR inh -12, Ba/F3 V617F tox 2, MT stabilizer 3, bCat nuc transl 0, L major viab 10 and BaF3 tox 6.
Screening COc1ccc2[nH]cc(CCn3ccc(O)c(C/C=C/c4ccccc4)c3=O)c2c1 returned APP 5UTR inh -20, Ba/F3 V617F tox 6, MT stabilizer 2, bCat nuc transl -1, L major viab 100* and BaF3 tox 10.
`CC[N+](C)(C)CC/C=C1/c2ccccc2Sc2ccc(Cl)cc21` gave Ba/F3 V617F tox 17, bCat nuc transl 0 and BaF3 tox 25.
`CC1(C)CC(C(CC(=O)N2CCCC2)Cc2ccccc2)CCO1` (centres undefined) gave APP 5UTR inh 5, Ba/F3 V617F tox -2, bCat nuc transl -1 and BaF3 tox -4.
Screening Cc1cccc(OCC(=O)NC(Cc2c[nH]c3ccccc23)C(=O)O)c1C (centres undefined) returned APP 5UTR inh -3, Ba/F3 V617F tox -1, MT stabilizer 2, bCat nuc transl 0, L major viab -4 and BaF3 tox 4.
Screening Cc1ccccc1OCC(=O)NCC(=O)N/N=C/c1ccc(Br)o1 returned APP 5UTR inh -7, Ba/F3 V617F tox 0, MT stabilizer 2, bCat nuc transl 2, L major viab -6 and BaF3 tox 3.
Screening CC(C)Cn1c(=O)c2ccccc2n2c(SCC(=O)N3c4ccccc4CC3C)nnc12 (centres undefined) returned APP 5UTR inh 9, Ba/F3 V617F tox -4, MT stabilizer 3, bCat nuc transl 2, L major viab 72* and BaF3 tox -1.
For CC(C)(C)NC(=O)C(c1ccc(F)cc1)N(Cc1cccs1)C(=O)c1ccc(CN2CCOCC2)o1 (centres undefined) the results were APP 5UTR inh -5, Ba/F3 V617F tox -2, MT stabilizer 1, bCat nuc transl -1, L major viab 0 and BaF3 tox 1.
Cc1ccc(C(c2nnnn2CC2CCCO2)N2CCN(Cc3ccccc3)CC2)cc1 (centres undefined) was read as APP 5UTR inh -16, Ba/F3 V617F tox -2, MT stabilizer 4, bCat nuc transl -2, L major viab 22 and BaF3 tox -1.
CCc1ccc(CN2CCCC(CCC(=O)N3CCN(c4ccccn4)CC3)C2)o1 (centres undefined) was read as Ba/F3 V617F tox -2, bCat nuc transl 0 and BaF3 tox -2.
For CC1CCC(C(C)C)C(OC(=O)Cn2c(-c3ccc(F)cc3)[n+](C)c3ccccc32)C1 (centres undefined) the results were APP 5UTR inh -3, Ba/F3 V617F tox 98*, MT stabilizer 2, L major viab 100* and BaF3 tox 82*.
N=c1c2c(n(Cc3ccc([N+](=O)[O-])cc3)c3c1CCC3)CCCC2 was read as APP 5UTR inh -7, Ba/F3 V617F tox 0, MT stabilizer 2, bCat nuc transl 1, L major viab 64* and BaF3 tox 10.
`CC(C)(C)C(=O)Nc1nnc(CC(=O)NCc2ccccc2)s1` gave APP 5UTR inh -16, Ba/F3 V617F tox 2, MT stabilizer 6, bCat nuc transl 0, L major viab -5 and BaF3 tox 3.
Screening CNCCCOc1ccc(C(C)(C)c2ccccc2)cc1 returned Ba/F3 V617F tox 2, MT stabilizer 3, bCat nuc transl 1, L major viab 100* and BaF3 tox 5.
`Cc1ccccc1OCc1nnc(SC(C)C(=O)O)n1Cc1ccccc1` (centres undefined) gave APP 5UTR inh 0, Ba/F3 V617F tox 6, MT stabilizer 4, bCat nuc transl -2, L major viab -3 and BaF3 tox 10.
Screening CSc1ncccc1C(=O)OCC(=O)c1cccc(Br)c1 returned APP 5UTR inh -2, Ba/F3 V617F tox 0, MT stabilizer 6, bCat nuc transl -2, L major viab -3 and BaF3 tox 3.
O=C(c1ccc(S(=O)(=O)N2CCCCCC2)cc1)N1CCC(CN2C(=O)c3cccc4cccc(c34)C2=O)CC1 was read as APP 5UTR inh -21, Ba/F3 V617F tox -4, MT stabilizer 4, bCat nuc transl -3, L major viab 80* and BaF3 tox 0.
`OCC1(Cc2ccc(Cl)cc2)CCN(CCCc2ccccc2)CC1` gave APP 5UTR inh 13, Ba/F3 V617F tox 0, MT stabilizer 3, bCat nuc transl 1, L major viab 95* and BaF3 tox 6.
Screening O=C(O)C1CC=CCC1C(=O)NC1CCCCC1 (centres undefined) returned APP 5UTR inh 8, Ba/F3 V617F tox -4, MT stabilizer 1, bCat nuc transl 0, L major viab -2 and BaF3 tox 2.
`CCOc1ccccc1NC(=O)CCC(=O)Nc1ccc2nc(N3CCN(C)CC3)cc(C)c2c1` gave APP 5UTR inh -2, Ba/F3 V617F tox -4, MT stabilizer 2, bCat nuc transl 0, L major viab 74* and BaF3 tox 2.
Cc1ccccc1C(=O)Nc1cccc(C(=O)N/N=C/c2cc(Cl)cc([N+](=O)[O-])c2O)c1 was read as APP 5UTR inh -5, Ba/F3 V617F tox 5, MT stabilizer 1, bCat nuc transl -2, L major viab 1 and BaF3 tox 8.
Screening COC(=O)c1ccc2c(=O)[nH]c(CSc3nnc(C(F)(F)F)n3C)nc2c1 returned APP 5UTR inh -14, Ba/F3 V617F tox -3, MT stabilizer 3, bCat nuc transl -3, L major viab 56* and BaF3 tox 4.
For Cc1ccc(NC(=S)Nc2cccnc2)c(S(=O)(=O)N2CCCCC2)c1 the results were APP 5UTR inh 10, Ba/F3 V617F tox -2, MT stabilizer 3, bCat nuc transl -1, L major viab 3 and BaF3 tox 4.
COc1cccc2sc(Nc3nc4ccc(NC(C)=O)cc4s3)nc12 was read as APP 5UTR inh 14, Ba/F3 V617F tox 6, MT stabilizer 4, bCat nuc transl -4, L major viab 85* and BaF3 tox 4.

Screening data from PubChem.
